Measurements: the RNAGym collection of RNA variant scans (doi:10.1101/gad.245936.114)
This sample holds only a part of the variants without activity.

B1: tRNA (parent)
chain: CUCUCGGUAGCCAAGUUGGUUUAAGGCGCAAGACUUUAAUUUAUCACUACGAAAUCUUGAGAUCGGGCGUUCGACUCGCCCCCGGGAGAUUUUUUCCUCGAGCAA

Variants of: B1
Assay: nonsense suppression (GFP-seq) (ratio to wild type); higher = more function; SUP4oc tRNA, yeast GFP reporter sort-seq
How it was run: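 Each variant's nonsense suppression (GFPSEQ) is a cell-share-weighted bin median GFP/RFP relative to the unmutated parent tRNA. Yeast with genome-integrated tRNA variants from a ~3% random-mutation library, a galactose-driven GFP ochre reporter and RFP were grown in raffinose/galactose medium with 80 mg/L adenine, then sorted into GFP/RFP bins for Illumina sequencing. Variants needed ≥100 reads and ≥30 cells.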

Compared with U4C U35C G69C, U21G C75G is higher in nonsense suppression: at most 0.026 for the first, 1.05 for the second.

Going from U21C G61A A62C to C3A A23G G25U C72A, the nonsense suppression falls from 0.0269 to at most 0.026.

First: G28C U55C
Second: U4G A23C G26U A62U G69C G84U
The nonsense suppression of the first is higher: 0.183 for the first, 0.116 for the second.

Going from A9G U63C to U4C A9C G84A, the nonsense suppression falls from 0.772 to 0.0602.

Compared with A13U C29U C81U, U4C G6U is higher in nonsense suppression: 0.0757 for the first, 0.959 for the second.

Going from C5U C75U to G28C U76C, the nonsense suppression rises from 0.0347 to 0.799.

Going from U58G G85A to A13G C29A, the nonsense suppression falls from 0.0573 to 0.03.

Going from U21C A54C U63G C82U to C12U A13U, the nonsense suppression rises from at most 0.026 to 0.626.

A33C U55C C64G U76C and G65U G84U cannot be ordered by nonsense suppression: at most 0.026 for the first, at most 0.026 for the second.

C64G G85C and C3A G86C cannot be ordered by nonsense suppression: at most 0.026 for the first, at most 0.026 for the second.

G7A U20G and C27U U58A G59A cannot be ordered by nonsense suppression: at most 0.026 for the first, at most 0.026 for the second.

C5G C12A G59U and G7A C34U cannot be ordered by nonsense suppression: at most 0.026 for the first, at most 0.026 for the second.

First: U63G A89G
Second: U2A A31U A33G U58A
The nonsense suppression of the first is higher: 0.0674 for the first, at most 0.026 for the second.

First: C27U A31C G61C
Second: A30U U76G
The nonsense suppression of the first is lower: at most 0.026 for the first, 0.0538 for the second.

Compared with C12U U76A, C12A C77A G86U is lower in nonsense suppression: 0.244 for the first, at most 0.026 for the second.

Compared with A13C U17G C82U, U4C A24U is higher in nonsense suppression: 0.142 for the first, 0.84 for the second.

Compared with A13G C80U, C5A U8C A9U C80A is lower in nonsense suppression: 0.0419 for the first, at most 0.026 for the second.

First: C1U C12U
Second: A60U G78C G85A
The nonsense suppression of the first is lower: at most 0.026 for the first, 1.16 for the second.

U20G G32C A62U and G18C A54G cannot be ordered by nonsense suppression: at most 0.026 for the first, at most 0.026 for the second.

Going from U20A U35G A60C G69A C82A to C3U C29G C83G G88C, the nonsense suppression rises from at most 0.026 to 0.993.

Compared with G15U U20C, C34G G61A is higher in nonsense suppression: 0.0275 for the first, 0.0334 for the second.

C34G G61C and A23U C80G cannot be ordered by nonsense suppression: at most 0.026 for the first, at most 0.026 for the second.

Compared with G15U U21A U55G, C12U C79U is higher in nonsense suppression: at most 0.026 for the first, 0.205 for the second.

Compared with A13U U21G, C64G C79A is lower in nonsense suppression: 0.763 for the first, at most 0.026 for the second.

Going from C11A A54C G59A U71C C80A G88C to G61A G65A, the nonsense suppression rises from at most 0.026 to 0.127.

Going from U4G A89U to G32A U70A C72A, the nonsense suppression falls from 0.0348 to at most 0.026.

First: A23G G67A C80A
Second: A24U G85U
The nonsense suppression of the first is lower: at most 0.026 for the first, 0.0597 for the second.

Going from A31U U55C to U4C A31G G65A, the nonsense suppression falls from 0.0547 to at most 0.026.

First: U4G U20C A33G
Second: U21A C79U
The nonsense suppression of the first is lower: 0.0309 for the first, 0.444 for the second.

U21A C79G and C5G A60C C64A cannot be ordered by nonsense suppression: at most 0.026 for the first, at most 0.026 for the second.

Compared with C64U C81A, A31C U57A is higher in nonsense suppression: at most 0.026 for the first, 0.219 for the second.

Going from G15C A23G G61A to A9C A54U, the nonsense suppression rises from at most 0.026 to 1.21.

Compared with U4C U17C, C3A A89G is lower in nonsense suppression: 1.04 for the first, at most 0.026 for the second.

First: G61U C75U G85A
Second: U57G U70G
The nonsense suppression of the first is higher: 1.04 for the first, at most 0.026 for the second.

A54G U71A and U21A U63G G86A cannot be ordered by nonsense suppression: at most 0.026 for the first, at most 0.026 for the second.

Compared with U22G G73A, A33C G61A A62G G73C is lower in nonsense suppression: 0.854 for the first, at most 0.026 for the second.

Compared with A54C C68G, A24C G26U is higher in nonsense suppression: at most 0.026 for the first, 0.038 for the second.

First: A54C
Second: C11A U16C
The nonsense suppression of the first is higher: 1.16 for the first, at most 0.026 for the second.

Going from U63A C68U to C27U G28A, the nonsense suppression falls from 0.755 to 0.0265.

Going from C64G C72U to U55C A74G, the nonsense suppression rises from at most 0.026 to 0.144.

A9C U21A A31G U71C and A13G C56G U71G cannot be ordered by nonsense suppression: at most 0.026 for the first, at most 0.026 for the second.

Compared with U4A A13C, A14U G66A is lower in nonsense suppression: 0.294 for the first, at most 0.026 for the second.

G10C G15C U20G and C1U U2G U20G C29A cannot be ordered by nonsense suppression: at most 0.026 for the first, at most 0.026 for the second.

First: U4C G6U G28A
Second: U20A A31G
The nonsense suppression of the first is lower: 0.427 for the first, 0.461 for the second.

U21G C79A and A14U A60C G66A G67A cannot be ordered by nonsense suppression: at most 0.026 for the first, at most 0.026 for the second.

Compared with A30G A89C, A54C U63A is higher in nonsense suppression: 0.0603 for the first, 0.377 for the second.

Going from G61A A87G to G26C G61A, the nonsense suppression falls from 0.197 to at most 0.026.

A14G A24C A31G C56G and C3U A9U A30G A54U G67A cannot be ordered by nonsense suppression: at most 0.026 for the first, at most 0.026 for the second.

A14C U16C G19A A23U C29U A30G C72G C82A and G10A A60C G66C G78A cannot be ordered by nonsense suppression: at most 0.026 for the first, at most 0.026 for the second.

Compared with G10A G78A, G7A G61A is lower in nonsense suppression: 0.0314 for the first, at most 0.026 for the second.

Compared with U21A A24U, A30G A74U is lower in nonsense suppression: 0.184 for the first, 0.028 for the second.

Compared with A23U C29U, U17C A60G is higher in nonsense suppression: 0.112 for the first, 0.411 for the second.

Going from U58C G61A to G28A U76C, the nonsense suppression rises from 0.0586 to 1.09.

Compared with C80U A87U, U20C A60G is higher in nonsense suppression: 0.035 for the first, 0.0437 for the second.

Going from G15C C34A C82G to C77U C79A C83A, the nonsense suppression falls from 0.816 to at most 0.026.

Compared with C11U G32U G69C G85C, U2G A13U is higher in nonsense suppression: at most 0.026 for the first, 0.0638 for the second.

Going from A9U A13U to G59U A74C C82U, the nonsense suppression falls from 0.819 to at most 0.026.

First: G15A G26U U55A
Second: A24U C80U
The nonsense suppression of the first is lower: at most 0.026 for the first, 0.192 for the second.

Compared with U2C C75U, A14U G25C C27U is lower in nonsense suppression: 0.206 for the first, at most 0.026 for the second.

Going from C11G G26C to U4A C83G G88C, the nonsense suppression falls from 0.359 to at most 0.026.

Compared with G28U A62G U63A A74C, A13U G15A is higher in nonsense suppression: at most 0.026 for the first, 0.046 for the second.

Compared with G61A C75U, A23G U63A is lower in nonsense suppression: 0.923 for the first, 0.0418 for the second.

Compared with C12U G61U, C11U G85C A87G is lower in nonsense suppression: 0.248 for the first, at most 0.026 for the second.

G7C U76C and A62C C64G cannot be ordered by nonsense suppression: at most 0.026 for the first, at most 0.026 for the second.

Going from A31G U63A to U16G A54C C81U, the nonsense suppression falls from 0.684 to 0.0601.

First: U58C A60C
Second: U8A U57G C82A
The nonsense suppression of the first is higher: 0.0568 for the first, at most 0.026 for the second.

First: A30U G61A
Second: A14G G19A A31U G66C A74C G78U
The nonsense suppression of the first is higher: 0.0365 for the first, at most 0.026 for the second.

First: U4G U22A
Second: G85C
The nonsense suppression of the first is higher: 0.216 for the first, 0.163 for the second.

Going from A9U G61U to C5U C11A U21G A87U, the nonsense suppression falls from 0.573 to at most 0.026.

Going from G10C C77G to A24C U76C, the nonsense suppression rises from at most 0.026 to 0.88.

U20A C34U G66U and C11G A31G cannot be ordered by nonsense suppression: at most 0.026 for the first, at most 0.026 for the second.

Compared with U22A G65A, U4A U16G is higher in nonsense suppression: 0.12 for the first, 0.247 for the second.

Compared with C56G U58C G66C U70C, A33G G61U is higher in nonsense suppression: at most 0.026 for the first, 0.119 for the second.

Going from U8C A9U C34G C68U to U21G A30G, the nonsense suppression rises from at most 0.026 to 0.227.

First: C3A G78A
Second: U2G G10A C11G U20G A33G
The nonsense suppression of the first is higher: 0.0776 for the first, at most 0.026 for the second.

Going from C12U A30G to C72A G85C, the nonsense suppression falls from 0.363 to at most 0.026.

Going from C12U A54C to G73A G88U, the nonsense suppression rises from 0.0512 to 0.0757.

Compared with U20C G85A, G10U A30C U57C U63C is lower in nonsense suppression: 0.861 for the first, at most 0.026 for the second.

Going from C29U G59C to A9G A13C, the nonsense suppression rises from 0.0272 to 0.183.

Going from G32U U55G A62C to A60U U63G, the nonsense suppression rises from at most 0.026 to 0.789.

Compared with A24C G65U, C27G G66U is lower in nonsense suppression: 0.0266 for the first, at most 0.026 for the second.

Compared with U4A A9U, A54C A87G is higher in nonsense suppression: 0.2 for the first, 0.59 for the second.

C3G C29G A54U and C1A A30C cannot be ordered by nonsense suppression: at most 0.026 for the first, at most 0.026 for the second.

For G28A A54C C68U, the nonsense suppression was 0.18.
